Experiment [1] deals with T1, P2X purinoceptor 7 (Homo sapiens) (UniProt Q99572).
T1 sequence (whole entry): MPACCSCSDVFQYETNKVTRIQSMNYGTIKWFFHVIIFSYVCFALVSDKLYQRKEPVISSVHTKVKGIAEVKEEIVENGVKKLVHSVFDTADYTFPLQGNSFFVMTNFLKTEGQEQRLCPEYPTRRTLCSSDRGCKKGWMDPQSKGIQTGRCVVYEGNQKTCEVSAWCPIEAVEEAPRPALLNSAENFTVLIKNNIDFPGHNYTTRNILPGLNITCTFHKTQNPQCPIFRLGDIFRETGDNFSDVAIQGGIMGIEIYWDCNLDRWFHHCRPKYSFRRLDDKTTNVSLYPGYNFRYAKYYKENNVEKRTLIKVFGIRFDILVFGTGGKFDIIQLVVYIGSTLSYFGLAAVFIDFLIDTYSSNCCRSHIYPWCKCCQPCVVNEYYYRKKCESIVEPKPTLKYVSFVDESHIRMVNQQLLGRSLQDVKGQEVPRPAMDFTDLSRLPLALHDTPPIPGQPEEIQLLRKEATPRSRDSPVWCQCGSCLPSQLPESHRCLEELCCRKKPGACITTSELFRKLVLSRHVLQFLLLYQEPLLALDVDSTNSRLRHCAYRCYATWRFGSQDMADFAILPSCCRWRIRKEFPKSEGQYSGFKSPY
Put plainly: Antagonist activity at human P2X7 receptor expressed in HEK293 cells assessed as inhibition of BzATP-induced fluorescent ethidium accumulation at 8 uM. Format: functional, cell-based. In outline:
(§1)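 Adherent HEK293 cells stably transfected with human P2X7 cDNA were preincubated 30 min with compound. They were then resuspended at 2.5 × 10^6 cells/ml in 20 mM HEPES pH 7.4 with 140 mM KCl, 5 mM glucose, 1 mM EDTA and 0.1 mM ethidium bromide. BzATP was added to 1 mM for 120 min at 37 °C. Ethidium uptake was read by fluorescence (ex 530/20, em 590/20 nm).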

The target of another experiment is T2, P2X purinoceptor 7 (Homo sapiens, UniProt Q99572).
T2 sequence (Q99572 whole entry): T1 sequence (whole entry)
The experiment in a line: Antagonist activity at human P2X7 receptor expressed in HEK293 cells assessed as inhibition of BzATP-induced fluorescent ethidium accumulation. Format: functional, cell-based. In outline: as §1

Experiment [2] concerns THP-1. The experiment in a line: Inhibition of Bz-ATP-induced IL1-beta release in LPS/IFN-gamma-differentiated human THP1 cells at 1 uM by ELISA. The experiment is classed as functional. The method, boiled down: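 THP-1 cells were differentiated for 3 h with 25 ng/ml LPS plus 10 ng/ml IFNγ. They were preincubated 30 min with 1 µM compound, then stimulated with 1 mM BzATP for 30 min. Supernatants were collected by centrifugation (1000 rpm, 5 min) and mature human IL-1β was measured by ELISA. Results are mean ± SD percent inhibition, n = 3.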

Experiment [3] deals with THP-1. Put plainly: Inhibition of Bz-ATP-induced IL1-beta release in LPS/IFN-gamma-differentiated human THP1 cells by ELISA. Format: functional, cell-based. In outline:
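Full concentration–response curves used THP-1 cells differentiated for 3 h with 25 ng/ml LPS and 10 ng/ml IFNγ. Cells were preincubated 30 min with compound, then stimulated 30 min with 1 mM BzATP. Mature IL-1β in the centrifuged supernatant was quantified by ELISA.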

Each structure is given as a SMILES string. Calls of active or inactive are those of the source. The calls are words filed in the database; no cut-off is given here.

These results are taken from ChEMBL document CHEMBL1143291, “Synthesis and structure-activity relationships of novel, substituted 5,6-dihydrodibenzo[a,g]quinolizinium P2X7 antagonists” (Bioorg Med Chem Lett, 2009).

With `COc1cc2c(cc1OC)-c1cc3ccc(OC)c(OC)c3c[n+]1CC2`, in experiment [1], the outcome was inactive.
One may read the inhibition as the relative decrease from the control value, in per cent. Consider `COc1ccc2cc3[n+](cc2c1OC)CCc1cc2c(cc1-3)OCO2`, for which the inhibition in experiment [1] worked out at 7.03%.
The IC50 is the concentration at which inhibition is half-maximal. In the case of `COc1cc2c(cc1OC)-c1c(CC3CCCCC3)c3ccc(OC)c(OC)c3c[n+]1CC2`, on P2X purinoceptor 7, the IC50 stood at 1120 nM. The compound further had an inhibition at 1 µM with THP-1 [2] of 17%.
Taken in the same sequence, the figures for `CCc1c2[n+](cc3c(OCc4ccc(Cl)nc4)c(OC)ccc13)CCc1cc(OC)c(OC)cc1-2` were 4410 nM and 33%.
For `CCc1c2[n+](cc3c(OCc4ccc(-c5ccccc5)cc4)c(OC)ccc13)CCc1cc(OC)c(OC)cc1-2`, on P2X purinoceptor 7, the IC50 was 3220 nM. Moreover, in the experiment on THP-1 [2], the outcome was inactive.
For the compound `CCc1c2[n+](cc3c(OCc4cccc(Cl)c4)c(OC)ccc13)CCc1cc(OC)c(OC)cc1-2`, the IC50 on P2X purinoceptor 7 was 2660 nM. This compound displayed an inhibition at 1 µM with THP-1 [2] of 7%.
As to `CCc1c2[n+](cc3c(OCc4ccc(OCc5ccccc5)cc4)c(OC)ccc13)CCc1cc(OC)c(OC)cc1-2`, on P2X purinoceptor 7, the IC50 stood at 2810 nM. In addition, the result in the experiment with THP-1 [2] was inactive.
In the case of `COc1ccc2c(Cc3c(F)cccc3Cl)c3[n+](cc2c1OC)CCc1cc2c(cc1-3)OCO2`, the IC50 on P2X purinoceptor 7 is 400 nM. Further, testing at 1 µM with THP-1 [2] gave an inhibition of 50%.
Taken in the same sequence, the figures for `COc1cc(Cc2c3[n+](cc4c(OC)c(OC)ccc24)CCc2cc4c(cc2-3)OCO4)cc(OC)c1` were 260 nM and 39%.
Taken in the same sequence, the figures for `C=CCc1c2[n+](cc3c(OC)c(OC)ccc13)CCc1cc3c(cc1-2)OCO3` were 440 nM and 71%.
In the same order, the values of `CCc1c2[n+](cc3c(OCc4ccc(Br)cc4)c(OC)ccc13)CCc1cc(OC)c(OC)cc1-2` are 2600 nM and 5%.
Regarding `CCCc1c2[n+](cc3c(OC)c(OC)ccc13)CCc1cc(OC)c(OC)cc1-2`, the IC50 on P2X purinoceptor 7 was 500 nM.
Consider `CCc1c2[n+](cc3c(OCc4cc(C)ccc4C)c(OC)ccc13)CCc1cc(OC)c(OC)cc1-2`, for which the IC50 on P2X purinoceptor 7 stood at 1530 nM. Further, 1 µM produced 8% inhibition in the experiment on THP-1 [2].
In the same order, the values of `CCc1c2[n+](cc3c(OCc4ccccc4C(F)(F)F)c(OC)ccc13)CCc1cc(OC)c(OC)cc1-2` are 2560 nM and 13%.
In the same order, the values of `CCc1c2[n+](cc3c(OC)c(OC)ccc13)CCc1cc3c(cc1-2)OCO3` are 350 nM and 73%.
Taken in the same sequence, the figures for `CCc1c2[n+](cc3c(OCc4cc([N+](=O)[O-])ccc4OC)c(OC)ccc13)CCc1cc(OC)c(OC)cc1-2` were 420 nM and 42%.
With `CCc1c2[n+](cc3c(OCc4ccccc4C)c(OC)ccc13)CCc1cc(OC)c(OC)cc1-2`, the IC50 at P2X purinoceptor 7 turned out to be 5020 nM. Also, in the experiment with THP-1 [2], the result was inactive.
`CCc1c2[n+](cc3c(OCc4cc(C)ccc4[N+](=O)[O-])c(OC)ccc13)CCc1cc(OC)c(OC)cc1-2`: at P2X purinoceptor 7, the IC50 turned out to be 730 nM. In addition, in the experiment on THP-1 [2], 1 µM produced 40% inhibition.
Take `CCc1c2[n+](cc3c(OCc4ccc(C(C)(C)C)cc4)c(OC)ccc13)CCc1cc(OC)c(OC)cc1-2`: the 50% inhibitory concentration (IC50) at P2X purinoceptor 7 was 1260 nM. This compound gave an inhibition at 1 µM in the experiment with THP-1 [2] of 33%.
Turning to `CCc1c2[n+](cc3c(OCc4cc(OC)c(OC)cc4[N+](=O)[O-])c(OC)ccc13)CCc1cc(OC)c(OC)cc1-2`, the IC50 is 170 nM at P2X purinoceptor 7 and 175 nM in the experiment on THP-1 [3]. Moreover, 1 µM produced 83% inhibition with THP-1 [2].
`CCCC(I)c1c2[n+](cc3c(OC)c(OC)ccc13)CCc1cc3c(cc1-2)OCO3` (centres undefined): the IC50 on P2X purinoceptor 7 amounted to 420 nM. In the experiment on THP-1 [2], the inhibition at 1 µM amounted to 54%.
Consider `CCc1c2[n+](cc3c(OCc4cccc([N+](=O)[O-])c4C)c(OC)ccc13)CCc1cc(OC)c(OC)cc1-2`, for which the IC50 on P2X purinoceptor 7 was determined as 5400 nM.
As to `CC[C@@H]1c2ccc(OC)c(OC)c2CN2CCc3cc4c(cc3[C@H]12)OCO4` (racemic), at P2X purinoceptor 7, the IC50 came to 560 nM. Further, in the experiment with THP-1 [2], at 1 µM the inhibition was 34%.
Turning to `CN([C@@H](Cc1ccc(OS(=O)(=O)c2cccc3cnccc23)cc1)C(=O)N1CCN(c2ccccc2)CC1)S(=O)(=O)c1cccc2cnccc12`, the IC50 came out at 340 nM at P2X purinoceptor 7 and 81 nM in the experiment on THP-1 [3]. This compound also displayed an inhibition at 1 µM in the experiment with THP-1 [2] of 79%.
For `COc1ccc2c(c[n+](C)c3c4cc5c(cc4ccc23)OCO5)c1OC`, the result with THP-1 [2] was inactive.
With `CCc1c2[n+](cc3c(OCc4ccc(F)cc4C(F)(F)F)c(OC)ccc13)CCc1cc(OC)c(OC)cc1-2`, the IC50 on P2X purinoceptor 7 was determined as 820 nM. At 1 µM the inhibition in the experiment on THP-1 [2] was 13%.
